Results taken from ChEMBL document CHEMBL4428081, “Selective AKR1C3 Inhibitors Potentiate Chemotherapeutic Activity in Multiple Acute Myeloid Leukemia (AML) Cell Lines” (ACS Med Chem Lett, 2016).
pIC50: −log10 of the molar value. Blank lines part the entries; values can stand above or below the molecule they belong to. Activity calls are given as the source filed them. The rule behind the calls is not given here.

Experiments:
[1] = target: T1, Aldo-keto reductase family 1 member C3 (Homo sapiens, UniProt P42330); experiment: Inhibition of N-terminal His6-tagged human recombinant AKR1C3 in presence of NADPH by fluorescence assay
HL-60 = experiment: Cytotoxicity against human HL60 cells assessed as reduction in cell viability up to 100 uM at 72 hrs by MTS assay; assay type: functional, cell-based
How it was run: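 HL-60 human acute promyelocytic leukemia cells exposed to AKR1C3 inhibitor alone, with no chemotherapeutic, over a range up to 100 μM. Lower working range was 0.1–1 μM. Read-out was cell viability relative to untreated control.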

KG-1a = experiment: Cytotoxicity against human KG1a cells expressing AKR1C3 assessed as reduction in cell viability at >25 uM at 72 hrs by MTS assay; assay type: functional, cell-based
[2] = target: T2, Aldo-keto reductase family 1 member C3 (Homo sapiens) (UniProt P42330); experiment: Inhibition of AKR1C3 in human HL60 cells assessed as potentiation of etoposide-induced cytotoxicity by measuring reduction in cell viability at 0.1 uM coincubated with etoposide at 1 uM after 72 hrs by MTS assay (reference value: 40%); assay type: cell-based
T2 sequence (whole entry): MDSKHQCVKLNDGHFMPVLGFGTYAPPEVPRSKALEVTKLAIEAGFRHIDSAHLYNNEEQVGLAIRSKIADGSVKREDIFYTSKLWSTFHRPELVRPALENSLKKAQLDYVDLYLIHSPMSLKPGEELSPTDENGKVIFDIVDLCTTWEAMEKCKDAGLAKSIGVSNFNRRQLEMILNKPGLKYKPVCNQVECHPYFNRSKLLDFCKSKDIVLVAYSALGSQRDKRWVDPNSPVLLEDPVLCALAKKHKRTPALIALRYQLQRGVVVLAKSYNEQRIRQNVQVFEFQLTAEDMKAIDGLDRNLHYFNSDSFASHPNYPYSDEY
How it was run: (§1)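 HL-60 or KG1a cells were coincubated with inhibitor and etoposide for 72 h, then cell viability was read. Values are mean ± SD (n = 6). Treatments were compared with control by two-tailed t test.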

[3] = target: T2, Aldo-keto reductase family 1 member C3 (Homo sapiens); experiment: Inhibition of AKR1C3 in human HL60 cells assessed as potentiation of etoposide-induced cytotoxicity by measuring reduction in cell viability at 0.1 uM coincubated with etoposide at 0.5 uM after 72 hrs by MTS assay (reference value: 20%); assay type: cell-based; how it was run: as §1
[4] = target: T2, Aldo-keto reductase family 1 member C3 (Homo sapiens); experiment: Inhibition of AKR1C3 in human KG1a cells assessed as potentiation of etoposide-induced cytotoxicity by measuring reduction in cell viability at 0.1 uM coincubated with etoposide at 1 uM after 72 hrs by MTS assay; assay type: cell-based; how it was run: as §1
[5] = target: T2, Aldo-keto reductase family 1 member C3 (Homo sapiens); experiment: Inhibition of AKR1C3 in human HL60 cells assessed as potentiation of etoposide-induced cytotoxicity by measuring reduction in cell viability pre-treated with 0.1 to 1 uM compound for 24 hrs followed by 1 uM etoposide exposure for additional 72 hrs by MTS assay; assay type: cell-based
[6] = target: Aldo-keto reductase family 1 member C2 (Homo sapiens, UniProt P52895); experiment: Inhibition of recombinant AKR1C2 (unknown origin) assessed as reduction in S-tetralol catalyzed oxidation in presence of NADPH by fluorescence assay
Homo sapiens = species on record: Homo sapiens; experiment: Selectivity ratio of IC50 for recombinant AKR1C2 (unknown origin) to IC50 for recombinant AKR1C3 (unknown origin)
[7] = target: T1, Aldo-keto reductase family 1 member C3; experiment: Inhibition of recombinant N-terminal His-tagged AKR1C3 (unknown origin) assessed as rate of change of pyridine nucleotide absorbance in presence of NADPH

Chain of Aldo-keto reductase family 1 member C2 (P52895 whole entry): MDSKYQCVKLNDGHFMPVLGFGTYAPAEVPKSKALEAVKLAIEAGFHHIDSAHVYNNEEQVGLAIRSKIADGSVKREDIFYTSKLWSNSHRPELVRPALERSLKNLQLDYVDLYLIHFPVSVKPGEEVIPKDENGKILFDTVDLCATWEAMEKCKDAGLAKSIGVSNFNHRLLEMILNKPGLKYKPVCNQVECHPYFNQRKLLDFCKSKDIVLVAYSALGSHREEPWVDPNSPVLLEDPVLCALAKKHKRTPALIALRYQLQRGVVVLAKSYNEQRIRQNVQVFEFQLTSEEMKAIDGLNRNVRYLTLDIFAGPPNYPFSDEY

Compound: C[C@@H]1C(O)=C(C(N)=O)C(=O)[C@@]2(O)C(O)=C3C(=O)c4c(O)cccc4[C@@](C)(O)[C@H]3C[C@@H]12
pIC50 [1]: 6.30

Compound: CC(C)=CCc1cc(/C=C/C(=O)O)ccc1NC(=O)CCc1ccccc1
Activity (HL-60): inactive
Activity (KG-1a): Active
Activity [2]: 57%
Activity [3]: 25%
Activity [4]: 42%
Activity [5]: 80 to 95%

pIC50 [6]: 5.40
Ratio IC50 (Homo sapiens): 0.66
pIC50 [7]: 5.60
Compound: CC(=O)O[C@]1(C(C)=O)CC[C@H]2[C@@H]3C[C@H](C)C4=CC(=O)CC[C@]4(C)[C@H]3CC[C@@]21C [MEDROXYPROGESTERONE ACETATE]
